Data set [1] concerns the target T1, Peroxisome proliferator-activated receptor alpha (Homo sapiens) (UniProt Q07869).
T1 sequence (whole entry): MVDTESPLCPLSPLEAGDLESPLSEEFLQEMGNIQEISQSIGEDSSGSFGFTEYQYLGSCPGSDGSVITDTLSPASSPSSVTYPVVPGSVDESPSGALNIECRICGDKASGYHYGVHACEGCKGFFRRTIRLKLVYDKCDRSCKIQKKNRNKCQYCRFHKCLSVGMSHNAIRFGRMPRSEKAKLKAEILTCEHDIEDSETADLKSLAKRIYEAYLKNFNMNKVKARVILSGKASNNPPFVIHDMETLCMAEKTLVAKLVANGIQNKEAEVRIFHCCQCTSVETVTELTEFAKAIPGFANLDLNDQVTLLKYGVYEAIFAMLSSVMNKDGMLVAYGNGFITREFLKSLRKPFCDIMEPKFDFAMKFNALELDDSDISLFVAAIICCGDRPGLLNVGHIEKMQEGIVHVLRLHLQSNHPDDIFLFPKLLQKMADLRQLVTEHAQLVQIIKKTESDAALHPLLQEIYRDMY
Description: Agonist activity at human PPARalpha expressed in HEK293 cells co-transfected with PPRE assessed as beta-galactosidase signal at 25 uM after 48 hrs by reporter gene assay relative to control. In kind it is functional, cell-based. A digest of the protocol:
(§1)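 Human PPARα transactivation in HEK293 cells grown in DMEM/F-12 with 10% heat-inactivated FBS. Cells were transfected with FuGENE 6 using a PPRE-luciferase reporter, pBI-G-hPPARα and a β-galactosidase control plasmid. After 24 h they were replated at 5 × 10⁴ cells/well, attached overnight, then dosed for 48 h with 0.1% DMSO as vehicle. Luciferase was normalized to β-gal and expressed as fold over vehicle. Two experiments, each in triplicate.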

Data set [2] deals with T2, Peroxisome proliferator-activated receptor gamma (Homo sapiens, UniProt P37231).
T2 sequence (P37231 whole entry): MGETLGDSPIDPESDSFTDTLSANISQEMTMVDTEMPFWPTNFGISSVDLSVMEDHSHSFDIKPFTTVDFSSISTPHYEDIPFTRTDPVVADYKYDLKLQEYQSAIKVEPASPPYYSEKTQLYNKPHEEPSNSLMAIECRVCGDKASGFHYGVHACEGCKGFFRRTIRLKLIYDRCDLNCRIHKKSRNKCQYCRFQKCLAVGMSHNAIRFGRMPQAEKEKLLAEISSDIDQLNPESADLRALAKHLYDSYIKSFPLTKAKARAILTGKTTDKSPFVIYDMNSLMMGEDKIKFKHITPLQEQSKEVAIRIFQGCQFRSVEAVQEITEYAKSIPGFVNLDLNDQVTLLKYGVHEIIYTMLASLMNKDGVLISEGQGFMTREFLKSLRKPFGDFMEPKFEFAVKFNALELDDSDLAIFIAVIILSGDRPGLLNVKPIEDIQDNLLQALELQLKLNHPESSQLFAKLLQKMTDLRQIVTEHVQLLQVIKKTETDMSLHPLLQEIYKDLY
Description: Agonist activity at human PPARgamma assessed as luciferase activity by transactivation assay. It is filed as functional. The method in brief:
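Transiently transfected HEK293 (PPRE-luciferase reporter plus pSG5-hPPARγ1 and β-gal control), compound exposure 48 h. EC50 is the ligand concentration giving half-maximal fold induction of β-gal-normalized luciferase, fitted by nonlinear regression. Means of three experiments.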

Data set [3] deals with T1, Peroxisome proliferator-activated receptor alpha (Homo sapiens). Nature of the data set: Agonist activity at human PPARalpha expressed in HEK293 cells co-transfected with PPRE assessed as beta-galactosidase signal at 40 uM after 48 hrs by reporter gene assay relative to control. It is filed as functional, cell-based. The method in brief: as §1
The target of data set [4] is T3, Peroxisome proliferator-activated receptor alpha (Homo sapiens, UniProt Q07869).
T3 sequence (Q07869 whole entry): T1 sequence (whole entry)
Description: Agonist activity at human PPARalpha assessed as luciferase activity by transactivation assay. It is filed as functional.

Data set [5] has as its target T4, Peroxisome proliferator-activated receptor gamma (Homo sapiens) (UniProt P37231).
T4 sequence (whole entry): T2 sequence (P37231 whole entry)
Description: Agonist activity at human PPARgamma expressed in HEK293 cells co-transfected with PPRE assessed as beta-galactosidase signal at 25 uM after 48 hrs by reporter gene assay relative to control. It is filed as functional, cell-based. A digest of the protocol:
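HEK293 cells were transfected with FuGENE 6 using a PPRE-luciferase reporter, pSG5-hPPARγ1 and a β-galactosidase control plasmid. After 24 h they were replated at 5 × 10⁴ cells/well, attached overnight, then treated for 48 h with 0.1% DMSO as vehicle. Luciferase was read, normalized to the β-gal signal and reported as fold activation over vehicle. Mean of two experiments in triplicate.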

Data set [6] is described as follows: Cytotoxicity against HEK293 cells assessed as viable cells at 100 uM after 48 hrs by aqueous one solution cell proliferation assay relative to control. It is filed as cell-based. Particulars: human, read-out: Activity. A digest of the protocol:
(§2)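 HEK293 cells were seeded overnight, then exposed to 0–100 μM compound for 48 h at 37 °C in 5% CO₂. MTS reagent was added for a further 2 h and absorbance read at 490 nm. Viability is given as % relative to DMSO vehicle control. Two experiments, each in quadruplicate.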

The nature of data set [7]: Cytotoxicity against HEK293 cells assessed as viable cells at 50 uM after 48 hrs by aqueous one solution cell proliferation assay relative to control. The conditions noted are these: human, read-out: Activity. It is filed as cell-based. A digest of the protocol:
as §2

Data set [8] is described as follows: Cytotoxicity against HEK293 cells assessed as viable cells at 10 uM after 48 hrs by aqueous one solution cell proliferation assay relative to control. It is filed as cell-based. The conditions noted are these: human, read-out: Activity. The method in brief: as §2
Data set [9] deals with T4, Peroxisome proliferator-activated receptor gamma (Homo sapiens). Nature of the data set: Agonist activity at PPARgamma expressed in mouse RAW264.7 cells assessed as beta-galactosidase signal at 10 uM by reporter gene assay relative to control. In kind it is functional, cell-based.
The next data set deals with HEK293. Description: Cytotoxicity against HEK293 cells assessed as decrease in viable cells at 50 uM after 48 hrs by aqueous one solution cell proliferation assay relative to control. It is filed as cell-based. Particulars: human, hek293, 48 h. The method in brief:
as §2

The nature of data set [10]: Cytotoxicity against HEK293 cells assessed as viable cells at 0.1 uM after 48 hrs by aqueous one solution cell proliferation assay relative to control. It is filed as cell-based. Particulars: human, read-out: Activity. A digest of the protocol:
as §2

On to `O=c1c(-c2ccc3c(c2)OCO3)coc2cc(O)ccc12` [PSEUDOBAPTOGENIN], for which the fold change (FC) in data set [1] is 5.6; in [3] it was 11.7; in [5] it was 38.5. Further, the EC50 came out at 26.9 µM in data set [2] and 8.9 µM in data set [4]. The viability at 48 h, 100 µM in data set [6] was greater than 60%. For the same compound, the viability at 48 h, 50 µM in data set [7] is greater than 67%. Besides, the viability at 48 h, 10 µM in data set [8] is greater than 90%.

For `COc1cccc(-c2coc3cc(O)ccc3c2=O)c1`, the fold change (FC) in [1] amounted to 16.5; in data set [3], 43; in [5], 57.5. The results for the EC50 in data set [2] and in data set [4] were 22.3 µM and 23.1 µM, respectively. Further, in [6], the viability at 48 h, 100 µM was greater than 60%. In addition, in data set [7], the viability at 48 h, 50 µM is greater than 67%. Besides, the viability at 48 h, 10 µM in data set [8] was greater than 90%.

For `O=c1c(O)c(-c2ccc(O)cc2)oc2cc(O)cc(O)c12`, the fold change (FC) in data set [1] turned out to be 1.8; in data set [3] it was 2.6; in data set [9], 7.6; in data set [5], 3.5.

Regarding `COc1cc(OC)cc(-c2coc3cc(O)ccc3c2=O)c1`, the results for the fold change (FC) in data set [1], in data set [3] and in [5] were 4.8, 25.3 and 116, respectively. Further, the EC50 in data set [2] is 18.9 µM; in data set [4], 24.6 µM. Moreover, the viability at 48 h, 50 µM in [7] was greater than 67%. Moreover, the viability at 48 h, 10 µM in data set [8] was greater than 80%.

As to `O=c1cc(-c2ccccc2)oc2cc(O)cc(O)c12`, the fold change (FC) stood at 3.4 in data set [1], 5.3 in data set [3], 5.6 in data set [9] and 4 in [5].

As for `O=c1cc(-c2ccc(O)cc2)oc2cc(O)cc(O)c12`, the fold change (FC) in data set [1] is 2; in [3], 2.3; in data set [9], 8.13; in data set [5] it was 5.4.

In the case of `CC(C)OC(=O)C(C)(C)Oc1ccc(C(=O)c2ccc(Cl)cc2)cc1` [FENOFIBRATE], the Activity in the data set on HEK293 was 38%. In addition, the viability at 48 h, 0.1 µM in data set [10] is greater than 90%.

For the origin of these results see ChEMBL document CHEMBL1154598, “7-Hydroxy-benzopyran-4-one derivatives: a novel pharmacophore of peroxisome proliferator-activated receptor alpha and -gamma (PPARalpha and gamma) dual agonists” (J Med Chem, 2009).
